Published values gathered from unrelated publications.
Lines come from different studies, so protocols differ.
Target: Serine/threonine-protein kinase ULK2 (ULK2, Homo sapiens, UniProt Q8IYT8)
Residues used in one study (Q8IYT8 1-1036): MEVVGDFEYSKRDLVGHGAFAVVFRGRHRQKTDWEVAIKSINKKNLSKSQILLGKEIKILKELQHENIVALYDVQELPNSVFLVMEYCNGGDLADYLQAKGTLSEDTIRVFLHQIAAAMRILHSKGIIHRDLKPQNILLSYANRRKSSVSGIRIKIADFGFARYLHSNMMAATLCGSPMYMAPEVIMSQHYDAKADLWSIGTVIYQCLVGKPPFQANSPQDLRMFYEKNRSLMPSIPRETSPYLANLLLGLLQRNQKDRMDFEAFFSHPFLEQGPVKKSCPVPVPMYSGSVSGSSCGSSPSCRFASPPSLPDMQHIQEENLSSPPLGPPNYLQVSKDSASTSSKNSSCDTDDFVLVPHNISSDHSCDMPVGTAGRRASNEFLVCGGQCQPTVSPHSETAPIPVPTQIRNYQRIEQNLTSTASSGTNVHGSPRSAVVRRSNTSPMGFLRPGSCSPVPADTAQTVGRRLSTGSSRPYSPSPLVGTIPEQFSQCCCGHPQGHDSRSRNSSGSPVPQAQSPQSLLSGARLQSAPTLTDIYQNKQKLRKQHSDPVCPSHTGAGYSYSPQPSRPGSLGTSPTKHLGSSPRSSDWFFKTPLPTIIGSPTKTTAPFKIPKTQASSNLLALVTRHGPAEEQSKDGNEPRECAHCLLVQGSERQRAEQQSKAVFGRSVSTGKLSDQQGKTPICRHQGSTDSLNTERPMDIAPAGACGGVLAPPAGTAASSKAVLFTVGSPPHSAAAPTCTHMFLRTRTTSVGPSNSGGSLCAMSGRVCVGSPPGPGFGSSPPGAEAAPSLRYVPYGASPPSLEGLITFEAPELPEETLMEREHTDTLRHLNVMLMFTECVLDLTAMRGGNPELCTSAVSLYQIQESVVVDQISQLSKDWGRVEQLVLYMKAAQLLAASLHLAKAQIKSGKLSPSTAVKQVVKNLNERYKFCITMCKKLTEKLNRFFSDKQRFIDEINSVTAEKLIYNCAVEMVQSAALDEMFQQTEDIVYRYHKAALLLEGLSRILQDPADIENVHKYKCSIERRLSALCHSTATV

Structure (SMILES) | assay | conditions | remaining binding
C[C@H]1CCN(c2nccc(-c3cnn4ncccc34)n2)C1 | binding | 1 µM | 63%
O=C1CCc2cc(Nc3cc(OC4CCOCC4)c([N+](=O)[O-])cc3Cl)ccc2N1 | cell-free assay, competition with immobilised ligand | 1 µM | 99%
CC(C)(C)c1ccc(-c2nc(CBr)nn2-c2cccc(O)c2)cc1 | cell-free assay, competition with immobilised ligand | 10 µM | 92%
O=C(c1ccc(Nc2ncc(Cl)c(-c3cc4ccccc4s3)n2)cc1)N1CCC(N2CCCC2)CC1 | binding, competition with immobilised ligand | 1 µM | 35%
CCCOc1ccc([C@H]2[C@H](C(=O)O)[C@@H](c3ccc4c(c3)OCO4)CN2CC(=O)Nc2c(CC)cccc2CC)cc1 | cell-free assay, competition with immobilised ligand | 1 µM | 55%
c1cnn2ncc(-c3ccnc(N4CCC45COC5)n3)c2c1 | binding | 1 µM | 59%
CCS(=O)(=O)c1cc2cc(C[C@](O)(CC(C)(C)c3ccc(F)cc3C(N)=O)C(F)(F)F)[nH]c2cn1 | cell-free assay, competition with immobilised ligand | 1 µM | 100%
CN(c1nccc(-c2cnn3ncccc23)n1)C1CC1 | binding | 1 µM | 100%
COc1cnc(Nc2cccc(S(N)(=O)=O)c2)nc1N1CCN(c2ccccc2)CC1 | binding, competition with immobilised ligand | 1 µM | 96%
CN(C)c1nccc(-c2cnn3ncccc23)n1 | binding | 1 µM | 100%
CS(=O)(=O)c1cc(C2(NC(=O)c3cncc4c3cnn4-c3ccc(F)cc3)CC2)ccn1 | cell-free assay, competition with immobilised ligand | 1 µM | 92%
CCN1CCN(Cc2ccc(C(=O)Nc3ccc(C)c(Oc4ccc5c(c4)CC(=O)N5)c3)cc2C(F)(F)F)CC1 | binding, competition with immobilised ligand | 1 µM | 100%
C[C@@H]1CN(c2ccc3ncc(-c4ccc5[nH]nc(C6CC6)c5c4)n3n2)C[C@H](C)O1 | binding, competition with immobilised ligand | 0.5 µM | 91%
CNCc1ccccc1-c1csc([C@H](C)Nc2nc(C)nc3cc(OC)c(OC)cc23)c1 | cell-free assay, competition with immobilised ligand | 1 µM | 100%
Cc1cnn2ncc(-c3ccnc(N(C)C)n3)c2c1 | binding | 1 µM | 92%
O=C(O)[C@H]1[C@H](Cn2nnc3ccccc3c2=O)CC[C@@H]1C(=O)c1ccc(OCCC2CCOCC2)cc1 | cell-free assay, competition with immobilised ligand | 1 µM | 100%
O=C(NCC1CCOCC1)c1n[nH]cc1NC(=O)c1c(F)cccc1F | binding, competition with immobilised ligand | 1 µM | 81%
CNC(=O)[C@@H]1CC[C@@H](n2c(-c3ccc4cnccc4c3)nc3ccc(C(=O)NCc4cccc(C(N)=O)c4)cc32)C1 | binding, competition with immobilised ligand | 1 µM | 100%
COCCOc1nc(-c2ccc(Cl)nc2)nc2c1CN(C(=O)c1ncn3ccccc13)CC2 | cell-free assay, competition with immobilised ligand | 0.1 µM | 100%
c1cncc(-c2cccc(Nc3nccc(NC4CCCCC4)n3)c2)c1 | binding, competition with immobilised ligand | 10 µM | 80%
CC1CCCN1c1nccc(-c2cnn3ncccc23)n1 (stereo not shown) | binding | 1 µM | 74%
O=C(c1ccc(Nc2ncc(Cl)c(-c3ccc(Cl)s3)n2)cc1)N1CCC(N2CCCC2)CC1 | binding, competition with immobilised ligand | 1 µM | 31%
COc1ncc2cc3ccccc3nc2c1C#N | cell-free assay, competition with immobilised ligand | 5 µM | 100%
O=C(c1ccc(Nc2nccc(-c3cc4ccccc4s3)n2)cc1)N1CCC(N2CCCC2)CC1 | binding, competition with immobilised ligand | 1 µM | 87%
FC(F)(F)Oc1cccc(-c2cnc3ccc(-c4ccncc4)nn23)c1 | binding, competition with immobilised ligand | 5 µM | 78%
